Screens from PubChem BioAssay.
Shown are actives, neighbours in structure and some others; about 12% of the full set was active somewhere.
Rad51 HR inh: blocks human Rad51 in homologous recombination | AID 1385 | hRad51 DNA strand exchange, fluorescence dequenching | inhibition, % at 10 µM | actives 0.085% (n = 200,000) | Q06609;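 active means inhibition above 40% at the single screening dose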;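 further: 0% = DMSO control wells and 100% = blanks with heterologous ssDNA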
Target sequence (Q06609 whole entry, looked up): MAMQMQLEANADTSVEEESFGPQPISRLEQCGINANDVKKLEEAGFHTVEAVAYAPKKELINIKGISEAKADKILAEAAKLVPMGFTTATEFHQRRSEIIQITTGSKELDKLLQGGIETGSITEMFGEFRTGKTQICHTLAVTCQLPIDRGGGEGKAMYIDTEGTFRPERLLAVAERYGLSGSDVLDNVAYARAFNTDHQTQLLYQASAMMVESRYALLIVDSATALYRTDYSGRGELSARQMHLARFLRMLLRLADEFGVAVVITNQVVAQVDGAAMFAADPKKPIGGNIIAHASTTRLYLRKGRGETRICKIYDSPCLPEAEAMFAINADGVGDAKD
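Material: hRad51 filaments on single-stranded DNA; Reagent: Donor/quencher-labelled 47-bp dsDNA substrate; Compound: 10 µM final, single point; Schedule: 37 °C 15-min filament assembly, 30-min compound preincubation, 15-min exchange; Technique: FRET fluorescence, excitation 485 nm, emission 520 nm; Benchmarks: control wells and blank wells on each plate.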
Arbovirus inh: blocks arbovirus infection; arbovirus infection cell-based antiviral screen; inhibition, % at 10 µM; actives 0.37% (n = 200,000); in the data active means inhibition above about 30%
Wee1 degr inh: human Wee1 degradation inhibition, primary screen | P30291 | HeLa Luc-Wee1K328M stability, luciferase luminescence; 100% = proteasome inhibitor MG132 effect | reporter increase, % at 5 µM | actives 1.2% (n = 220,000);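 active means activation above the mean of all tested compounds plus 3 SD, set per screening run, cut at about 8.8% in these data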;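 further: cells exposed to compound for 20 h before luminescence read; 0% = DMSO alone and 100% = MG132 at 30 µM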
CHOP inhibitor: inhibitors of CHOP induction in ER stress response; CHO-K1 CHOP-promoter luciferase, tunicamycin-induced, 15-18 h; inhibition, % at 10 µM; actives 3.8% (n = 220,000);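 active means compounds that reduced the stress-induced luciferase reporter signal by more than about 70% of percent inhibition, limit read from the data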;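 further: 0% = tunicamycin plus vehicle and 100% = wells without tunicamycin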
PKD1 kinase inh: blocks activity of human protein kinase D1 | AID 797 | Q15139 | inhibition, % (concentration not given with the values) | PKD1 kinase fluorescence polarization assay | actives 0.056% (n = 200,000)
Lmaj promast: Leishmania major promastigote growth inhibition | Leishmania major promastigotes, resazurin fluorescence viability | actives 9% (n = 200,000) | inhibition, % at 10 µM;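 further: promastigotes grown with compound for 44 hours at 28 °C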
Starred values were filed as active, the others as inactive; · = no result given. Unless noted, no stated cut-off is given here; in the data, active means inhibition above about 50%; inactive means the rest.

SMILES | Rad51 HR inh | Arbovirus inh | Wee1 degr inh | CHOP inhibitor | PKD1 kinase inh | Lmaj promast
Fc1ccccc1C(c1nnnn1C1CCCC1)N1CCN(Cc2ccccc2)CC1 (configuration not stated) | · | -6 | 5 | 23 | -3 | 61*
COc1ccc2nc(/N=C/c3c(C)[nH]n(-c4ccc(C)cc4)c3=O)sc2c1 | -3 | -16 | -2 | 7 | 0 | -4
COc1cccc2sc(Nc3nnc(-c4ccccc4Cl)o3)nc12 | 2 | -22 | 8 | · | -10 | 97*
Oc1ccc(Br)cc1-c1cc(-c2ccco2)[nH]n1 | 12 | 9 | -3 | 80* | -6 | 3
CCOC(=O)C1CCN(Cc2ccc(N(C)C)cc2)CC1 | 1 | 4 | 0 | 1 | -15 | 44
O=C(CSCc1cccc(Cl)c1)Nc1ccccc1-c1ccccc1 | 11 | -6 | 1 | 62 | 2 | 87*
O=C(Nc1ccc(F)c([N+](=O)[O-])c1)c1ccc2c(c1)C(=O)OC2=O | 4 | · | 4 | 7 | · | ·
O=C(CCC(=O)OCC(=O)c1ccc([N+](=O)[O-])cc1)NC1CCCCC1 | 4 | -11 | 2 | 20 | -6 | 77*
Cc1cc(N2C(=O)C3C4CCC(C4)C3C2=O)no1 (configuration not stated) | · | 5 | 1 | 5 | -6 | -4
Cc1cccc(Oc2ccc(S(=O)(=O)N3CCCCC3)cc2N)c1 | -2 | 14 | 3 | 40 | -2 | 80*
CC(c1nnc(SCC(=O)Nc2cccnc2Cl)n1Cc1ccccc1)N(C)C (configuration not stated) | -27 | 5 | 8 | -8 | 8 | -4
Cc1ccc(C(=O)Nc2ccc3c(c2)CCC3)o1 | -4 | -2 | 3 | 16 | 2 | -1
CCOC(=O)c1c(-c2ccc(C)o2)csc1NC(=S)NC(=O)c1cccs1 | 2 | 8 | -3 | -22 | -18 | 75*
O=C(Nc1ccccc1)N1CC=C(c2ccc(F)cc2)CC1 | 15 | -5 | 5 | 22 | -6 | 85*
O=C(Nc1nnc(-c2cccs2)s1)c1cccc(F)c1 | 20 | -6 | -3 | 93* | -1 | 0
O=C(Nc1cccc(O)c1)c1cc2nc(-c3ccccc3)cc(-c3ccccc3)n2n1 | 8 | 2 | 1 | 84* | 0 | 17
CCOc1ccccc1N(CC(=O)Nc1ccccc1C(=O)O)S(C)(=O)=O | 3 | 11 | 2 | -18 | 2 | -5
CCN(CC)CCCOc1ccc(C)cc1Br | 4 | -13 | -3 | 34 | 3 | 94*
S=C(Nc1ccccc1)N1CCN(Cc2ccccc2)CC1 | -1 | · | 3 | 3 | · | ·
Cc1cc(C)c2c(n1)sc1c(-c3ccccc3)c(C#N)c(N)nc12 | 13 | -1 | -1 | 51 | -2 | -2
Oc1ccc(Br)cc1-c1ccn[nH]1 | · | 18 | 0 | -25 | 1 | -2
O=C(Nc1ccccc1)Nc1ccc(S(=O)(=O)N2CCCCC2)cc1 | -12 | -32 | 0 | 66 | -2 | 82*
CC(C)C(c1nnnn1Cc1ccccc1)N(CCCO)Cc1cc2cc3c(cc2[nH]c1=O)OCO3 (configuration not stated) | -2 | 1 | -3 | 7 | 5 | 7
CC(=O)NC(C)c1nc2ccccc2n1CC(=O)NC(C)CCc1ccccc1 (configuration not stated) | 7 | -2 | -3 | 31 | 2 | 1
Cc1[nH]n(-c2ccccc2)c(=O)c1/C=N/N1C(=O)c2cccc3cccc(c23)C1=O | 3 | -8 | 1 | 24 | -1 | 59*
CCCNC(=S)NCc1ccc(Cl)cc1 | 15 | 3 | 2 | 15 | 4 | -7
CNC(=S)Nc1cc(Cl)ccc1Oc1ccccc1 | 3 | -5 | 0 | 19 | -4 | 2
CCCOC(=O)c1ccc(Oc2c(-c3ccc(OC)cc3O)n[nH]c2C)cc1 | -5 | -37 | 1 | 91* | -5 | 12
Cc1cc(C)cc(NC(=O)C(OC(=O)c2sccc2C)c2ccccc2)c1 (configuration not stated) | 8 | 9 | -3 | 6 | 2 | 48
Cc1ccccc1NC(=O)COC(=O)CCc1ccccc1 | 14 | 12 | 1 | 19 | -3 | -6
